# Source: ChEMBL document CHEMBL1153622, “Antiviral evaluation of N-amino-1,2,3-triazoles against Cantagalo virus replication in cell culture” (Eur J Med Chem, 2009)
# Calls of active or inactive are those of the source. The rule behind the calls is not given here.
# Tests used:
# Cantagalo virus [1] = assay: Antiviral activity against Cantagalo virus in african green monkey BSC40 cells assessed inhibition of viral plaque number at 50 uM after 48 hrs post infection; assay type: functional; settings: BSC-40, 48 h
# Cowpox virus = assay: Antiviral activity against Cowpox virus; assay type: functional, organism-based
# Vaccinia virus = assay: Antiviral activity against Vaccinia virus; assay type: functional, organism-based; settings: Orthopoxvirus vaccinia
# [2] = Cytotoxicity against african green monkey BSC40 cells assessed as cell viability at 50 uM for 24 hrs by neutral red assay; assay type: cell-based, BSC-40; settings: chlorocebus aethiops, read-out: Activity
# Outline: (§1)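 Confluent BSC-40 cells exposed to compound for 24 h at 37 °C, 0.5% DMSO control. Neutral red (50 µg/mL) added for 3 h at 37 °C, then 50% methanol with 1% acetic acid for 20 min at room temperature. OD 490 nm read; uptake proportional to viable cells.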
# Cantagalo virus [3] = assay: Antiviral activity against Cantagalo virus in african green monkey BSC40 cells assessed inhibition of viral yield at 50 uM after 24 hrs post infection by plaque assay; assay type: functional; settings: BSC-40, 24 h
# [4] = Cytotoxicity against african green monkey BSC40 cells assessed as non-viable cells at 100 uM for 24 hrs by neutral red assay; assay type: cell-based; settings: chlorocebus aethiops, bsc-40, 24 h; outline: as §1
# [5] = Cytotoxicity against african green monkey BSC40 cells assessed as non-viable cells at 50 uM for 24 hrs by neutral red assay; assay type: cell-based; settings: chlorocebus aethiops, bsc-40, 24 h; outline: as §1
# Cantagalo virus [6] = assay: Antiviral activity against Cantagalo virus in african green monkey BSC40 cells assessed as inhibition of viral protein accumulation at 100 uM after 24 hrs post infection by Western blot; assay type: functional, BSC-40; parameters: scale not given: the % may be the effect or the level left
# Cantagalo virus [7] = assay: Antiviral activity against Cantagalo virus replication in african green monkey BSC40 cells assessed as inhibition of viral protein accumulation after 24 hrs post infection by Western blot; assay type: functional, organism-based; settings: BSC-40
# Cantagalo virus [8] = assay: Antiviral activity against Cantagalo virus in african green monkey BSC40 cells assessed inhibition of viral yield at 100 uM after 24 hrs post infection by plaque assay; assay type: functional, BSC-40; parameters: scale not given: the % may be the effect or the level left
# Cantagalo virus [9] = assay: Antiviral activity against Cantagalo virus replication in BSC-40 cells assessed as inhibition of viral protein accumulation at 50 uM after 24 hrs post infection by Western blot; assay type: functional, organism-based
# Cantagalo virus [10] = assay: Antiviral activity against Cantagalo virus in african green monkey BSC40 cells assessed inhibition of viral plaque formation at 100 uM after 48 hrs post infection; assay type: functional; settings: BSC-40, 48 h
# [11] = Cytotoxicity against african green monkey BSC40 cells assessed as change in cell morphology at 100 uM for 24 hrs by neutral red assay; assay type: cell-based; settings: chlorocebus aethiops, bsc-40, 24 h
# [12] = Cytotoxicity against african green monkey BSC40 cells assessed as reduction in cell viability at 100 uM for 24 hrs by neutral red assay; assay type: cell-based; settings: chlorocebus aethiops, bsc-40, 24 h; outline: as §1
structure (smiles),measurement,setting,value
Cc1c(C(=O)NN)nnn1Nc1ccc(Cl)cc1,inhibition at 50 µM,Cantagalo virus [1],3.79%
CCOC(=O)c1nnn(Nc2ccc(F)cc2)c1C,inhibition at 50 µM,Cantagalo virus [1],9.42%
CCOC(=O)c1nnn(Nc2ccccc2)c1C,inhibition at 50 µM,Cantagalo virus [1],15.2%
Cc1c(C(=O)NN)nnn1Nc1cc(Cl)ccc1Cl,inhibition at 50 µM,Cantagalo virus [1],9.71%
O=C(NN1C(=O)[C@@H]2[C@@H]3C=C[C@@H]([C@H]4C[C@@H]34)[C@@H]2C1=O)c1ccc(C(F)(F)F)cc1 [TECOVIRIMAT],EC50,Cowpox virus,< 0.5 µM
same,EC50,Vaccinia virus,< 0.5 µM
CCOC(=O)c1nnn(Nc2ccc(Cl)cc2)c1C,inhibition at 50 µM,Cantagalo virus [1],11%
CCOC(=O)c1nnn(Nc2cc(Cl)ccc2Cl)c1C,inhibition at 50 µM,Cantagalo virus [1],47.2%
same,"viability at 24 h, 50 µM",[2],60%
same,inhibition at 50 µM,Cantagalo virus [3],67.5%
Cc1c(C(=O)NN)nnn1Nc1ccccc1,inhibition at 50 µM,Cantagalo virus [1],6.1%
Cc1c(C(=O)NN)nnn1Nc1ccc(F)cc1,Activity,[4],30%
same,inhibition at 50 µM,Cantagalo virus [1],48.3%
same,Activity,[5],10%
same,Activity,Cantagalo virus [6],71.2%
same,inhibition at 50 µM,Cantagalo virus [3],55.7%
same,Activity,Cantagalo virus [7],Dose-dependent effect
same,Activity,Cantagalo virus [8],80%
same,Activity,Cantagalo virus [9],Active
CCOC(=O)c1nnn(Nc2ccc(Br)cc2)c1C,inhibition at 100 µM,Cantagalo virus [10],84.6%
same,Activity,[11],Toxic
same,Activity,[12],52.6%
same,inhibition at 50 µM,Cantagalo virus [1],34.4%
Nc1ccn(C[C@@H](CO)OCP(=O)(O)O)c(=O)n1 [CIDOFOVIR],EC50,Vaccinia virus,10 µM
Cc1c(C(=O)NN)nnn1Nc1ccc(Br)cc1,inhibition at 50 µM,Cantagalo virus [1],8.4%
